Reference: ChEMBL document CHEMBL4014332, “Multitargeted Imidazoles: Potential Therapeutic Leads for Alzheimer's and Other Neurodegenerative Diseases” (J Med Chem, 2017)

How the values were obtained:
[1] = species: Rattus norvegicus; test: Inhibition of 5-LOX-mediated LTB4 production in arachidonic acid-stimulated RBL1 cells at 10 uM preincubated for 2 hrs followed by A23187 induction for 15 mins by LC/MS/MS analysis relative to control
Outline: (§1)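 RBL-1 cells grown in RPMI/10% FBS, plated 9 × 10⁵ cells/well, held 2 h at 37 °C, then given compound for 2 h (screen at 10 μM, then concentration–response in triplicate). Stimulation was 12 μM A23187 for 15 min. Supernatants were extracted with MeOH/0.01% BHT and LTB₄ quantified by UPLC-MS/MS in negative ion mode.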

[2] = Change in total alpha-tubulin levels in human QBI293 cells at 1 uM after 4 hrs by ELISA relative to control; details: qbi293, 4 h
[3] = species: Homo sapiens; test: Induction of microtubule stabilization in human QBI293 cells assessed as increase in acetylated tubulin levels at 1 uM after 4 hrs by ELISA relative to control; format: cell-based
Outline: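 QBI-293 cells grown in DMEM/10% FBS at 37 °C, 5% CO2, plated 6 × 10⁵ cells/well overnight, then treated with vehicle or compound (1 and 10 μM) for 4 h. Lysis was in RIPA with protease inhibitors, 1 mM PMSF and 1 μM TSA, followed by 100000g spin for 30 min. Acetylated α-tubulin was measured by ELISA on BCA-quantified supernatant, reported as fold change vs DMSO, at least triplicate, t test.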

[4] = Inhibition of 5-LOX-mediated LTB4 production in arachidonic acid-stimulated RBL1 cells preincubated for 2 hrs followed by A23187 induction for 15 mins by LC/MS/MS analysis; details: Rattus norvegicus, RBL-1; outline: as §1
[5] = target: T1, Cyclooxygenase (Rattus norvegicus, UniProt P35355+Q63921); test: Inhibition of COX-mediated PGD2/PGE2 production in arachidonic acid-stimulated RBL1 cells preincubated for 2 hrs followed by A23187 induction for 15 mins by LC/MS/MS analysis
T1 sequence (P35355 whole entry): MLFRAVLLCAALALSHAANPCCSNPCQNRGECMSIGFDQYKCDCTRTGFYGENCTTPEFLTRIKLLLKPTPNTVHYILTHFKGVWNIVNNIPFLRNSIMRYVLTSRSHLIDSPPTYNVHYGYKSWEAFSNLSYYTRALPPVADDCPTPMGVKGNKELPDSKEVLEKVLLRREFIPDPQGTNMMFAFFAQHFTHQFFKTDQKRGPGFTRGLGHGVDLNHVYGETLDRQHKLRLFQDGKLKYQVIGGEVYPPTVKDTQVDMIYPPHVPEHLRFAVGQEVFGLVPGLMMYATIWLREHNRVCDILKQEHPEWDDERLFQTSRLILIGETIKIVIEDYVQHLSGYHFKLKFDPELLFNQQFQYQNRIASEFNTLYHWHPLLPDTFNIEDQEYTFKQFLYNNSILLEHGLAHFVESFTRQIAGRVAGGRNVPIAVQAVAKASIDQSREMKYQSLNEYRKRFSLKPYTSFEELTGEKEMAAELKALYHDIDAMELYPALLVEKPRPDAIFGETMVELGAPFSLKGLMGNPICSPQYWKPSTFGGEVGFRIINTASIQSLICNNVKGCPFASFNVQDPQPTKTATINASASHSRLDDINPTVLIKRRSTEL
T1 sequence (Q63921 whole entry): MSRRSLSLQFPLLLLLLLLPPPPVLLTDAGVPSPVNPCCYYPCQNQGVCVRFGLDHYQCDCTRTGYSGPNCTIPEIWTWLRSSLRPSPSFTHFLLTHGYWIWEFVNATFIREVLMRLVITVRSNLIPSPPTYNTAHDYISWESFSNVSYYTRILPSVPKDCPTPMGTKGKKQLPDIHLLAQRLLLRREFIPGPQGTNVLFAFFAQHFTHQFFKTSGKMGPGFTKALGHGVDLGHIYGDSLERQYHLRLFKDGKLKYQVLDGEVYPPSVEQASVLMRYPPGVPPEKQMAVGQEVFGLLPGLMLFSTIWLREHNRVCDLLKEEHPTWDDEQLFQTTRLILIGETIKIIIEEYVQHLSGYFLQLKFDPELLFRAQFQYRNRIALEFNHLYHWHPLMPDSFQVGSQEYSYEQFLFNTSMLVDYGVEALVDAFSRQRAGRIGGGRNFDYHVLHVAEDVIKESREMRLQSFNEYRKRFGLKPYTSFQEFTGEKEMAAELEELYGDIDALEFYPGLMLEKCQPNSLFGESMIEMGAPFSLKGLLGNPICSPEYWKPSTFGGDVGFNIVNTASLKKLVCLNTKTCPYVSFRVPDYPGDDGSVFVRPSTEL
Outline: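 RBL-1 cells in RPMI/10% FBS, 9 × 10⁵ cells/well, held 2 h, then exposed to compound for 2 h at multiple concentrations in triplicate. Stimulation was 12 μM A23187 for 15 min. Eicosanoids were extracted with MeOH/0.01% BHT, and PGD₂ plus PGE₂ measured by UPLC-MS/MS (negative ion, 351 > 315).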

SMILES	inhibition [1] [%]	Activity [2]	further results
Fc1ccc(-c2c(Cl)ncn2-c2ccc(Cl)cc2)cc1	59	Non-Toxic	
Clc1ccc(-n2cncc2-c2ccccc2)cc1	16	Non-Toxic	
CC(C)Cc1ccc(C(C)C(=O)O)cc1 (stereo not drawn) [IBUPROFEN]	< 10	Non-Toxic	
COc1ccc(F)c(-c2c(Cl)ncn2-c2ccc(Cl)cc2)c1F	91		FC [2]: 0.8
Cc1cc(F)c(-c2cncn2-c2ccc(Cl)cc2)c(F)c1	84	Non-Toxic	
Fc1ccc(F)c(-c2cnc(Cl)n2-c2ccc(OC(F)(F)F)cc2)c1F	80	Non-Toxic	
COc1ccc(-c2c(Cl)ncn2-c2ccc(Cl)cc2)cc1	< 10	Non-Toxic	
Fc1cccc(F)c1-c1cncn1-c1ccc(OC(F)(F)F)cc1	55	Non-Toxic	
C[C@H](Nc1c(-c2c(F)cc(F)cc2F)c(Cl)nc2ncnn12)C(F)(F)F		Non-Toxic	fold change (FC) [3]: 2.5
Clc1ccc(-n2c(-c3ccccc3)cnc2Cl)cc1	52		FC [2]: 1.2
Fc1ccc(F)c(-c2c(Cl)ncn2-c2ccc(OC(F)(F)F)cc2)c1F	85	Non-Toxic	
COc1ccc(-n2cncc2-c2c(F)cc(F)cc2F)cc1	25	Non-Toxic	
COc1ccc(-c2cncn2-c2ccc(Cl)cc2)cc1	< 10	Non-Toxic	
Fc1ccc(F)c(-c2c(Cl)ncn2-c2ccc(Cl)cc2)c1	69	Non-Toxic	
Fc1ccc(-c2cnc(Cl)n2-c2ccc(Cl)cc2)cc1	57	Non-Toxic	
COc1ccc(F)c(-c2cncn2-c2ccc(Cl)cc2)c1F	78	Non-Toxic	
Fc1ccc(F)c(-c2cncn2-c2ccc(OC(F)(F)F)cc2)c1F	52		FC [2]: 1.2
Fc1cc(F)c(-c2c(Cl)ncn2-c2ccc(Cl)nc2)c(F)c1	< 10		FC [2]: 0.8
Fc1cc(F)c(-c2cnc(Cl)n2-c2ccc(Cl)cc2)c(F)c1	61	Non-Toxic	
Cc1ncc(-c2c(F)ccc(F)c2F)n1-c1ccc(Cl)cc1	45		FC [2]: 0.9
COc1ccc(-n2cnc(Cl)c2-c2c(F)cc(F)cc2F)cc1	86	Non-Toxic	IC50 [4]: 9.7 µM; IC50 [5]: 2.4 µM
Fc1cc(F)c(-c2cncn2-c2ccc(Cl)cc2)c(F)c1	24	Non-Toxic	

Continued, in another order:

inhibition [1] [%]	SMILES	Activity [2]	further results
< 10	Cc1nc(Cl)c(-c2c(F)cc(F)cc2F)n1-c1ccc(Cl)cc1	Non-Toxic	
46	Fc1cc(F)c(-c2c(Cl)ncn2-c2ccc(Cl)cc2)c(F)c1	Non-Toxic	
78	Fc1cccc(F)c1-c1c(Cl)ncn1-c1ccc(OC(F)(F)F)cc1	Non-Toxic	
90	Fc1cccc(F)c1-c1c(Cl)nc(Cl)n1-c1ccc(Cl)cc1	Non-Toxic	
< 10	Fc1cccc(F)c1-c1cncn1-c1ccccc1Cl	Non-Toxic	
56	Fc1cccc(F)c1-c1c(Cl)ncn1-c1ccccc1Cl	Non-Toxic	
51	Cc1nc(C)n(-c2ccc(Cl)cc2)c1-c1c(F)ccc(Cl)c1F	Non-Toxic	
61	Fc1cccc(F)c1-c1cnc(Cl)n1-c1ccc(OC(F)(F)F)cc1	Non-Toxic	
48	Fc1cc(F)c(-c2c(Cl)nc(Cl)n2-c2ccc(Cl)cc2)c(F)c1	Non-Toxic	
68	COc1ccc(F)c(-c2cnc(Cl)n2-c2ccc(Cl)cc2)c1F		FC [2]: 0.6
87	Cc1nc(Cl)c(-c2c(F)cccc2F)n1-c1ccc(Cl)cc1		FC [2]: 0.8; fold change (FC) [3]: 2.5
56	Fc1ccc(F)c(-c2c(Cl)nc(Cl)n2-c2ccc(OC(F)(F)F)cc2)c1F	Non-Toxic	
26	Cc1nc(Cl)c(-c2c(F)cc(F)cc2F)n1-c1ccc(Cl)nc1	Non-Toxic	
14	Fc1cc(Cl)ccc1-n1cnc(Cl)c1-c1c(F)cccc1F	Non-Toxic	
58	Cc1nc(Cl)n(-c2ccc(Cl)cc2)c1-c1c(F)ccc(F)c1F	Non-Toxic	
58	Fc1cc(-n2c(-c3c(F)ccc(F)c3F)cnc2Cl)ccc1Cl	Non-Toxic	

inhibition [1] [%]	SMILES	Activity [2]	further results
54	Cc1nc(Cl)n(-c2ccc(Cl)cc2)c1-c1c(F)ccc(Cl)c1F		FC [2]: 0.5
63	Cc1cc(F)c(-c2c(Cl)nc(Cl)n2-c2ccc(Cl)cc2)c(F)c1		FC [2]: 0.7
< 10	Fc1cccc(F)c1-c1cncn1-c1ccccc1	Non-Toxic	
84	Cc1nc(Cl)c(-c2c(F)ccc(Cl)c2F)n1-c1ccc(Cl)cc1		FC [2]: 0.6; fold change (FC) [3]: 1.7
49	Fc1cc(Cl)ccc1-n1c(-c2c(F)cccc2F)cnc1Cl	Non-Toxic	
44	Cc1ncn(-c2ccc(Cl)cc2)c1-c1c(F)cccc1F	Non-Toxic	
78	Cc1ccc(F)c(-c2c(Cl)ncn2-c2ccc(Cl)cc2)c1F		FC [2]: 0.8
81	Fc1cccc(F)c1-c1c(Cl)nc(Cl)n1-c1ccc(OC(F)(F)F)cc1	Non-Toxic	
42	Cc1nc(Cl)n(-c2ccc(Cl)cc2)c1-c1c(F)cccc1F	Non-Toxic	
88	Fc1ccc(Cl)c(F)c1-c1cnc(Cl)n1-c1ccc(Cl)cc1		FC [2]: 0.8
38	Fc1cccc(F)c1-c1cnc(Cl)n1-c1ccccc1Cl	Non-Toxic	
81	CCc1nc(Cl)c(-c2c(F)cccc2F)n1-c1ccc(Cl)cc1	Non-Toxic	fold change (FC) [3]: 1.8
73	Cc1cc(F)c(-c2cnc(Cl)n2-c2ccc(Cl)cc2)c(F)c1	Non-Toxic	
21	Fc1cccc(F)c1-c1c(Cl)nc(Cl)n1-c1ccccc1Cl	Non-Toxic	
24	Fc1ccc(F)c(-c2cnc(Cl)n2-c2ccc(Cl)cc2)c1F	Non-Toxic	
< 10	Clc1ccc(-n2c(Cl)nc(Cl)c2-c2ccccc2)cc1	Non-Toxic	
